Measured values published in ChEMBL document CHEMBL4325904 (Eur J Med Chem, 2019).
Active and inactive are the calls of the source. The calls are words filed in the database; no cut-off is given here.

Legend:
[1] = molecular target: T1, Polyamine deacetylase HDAC10 (Homo sapiens, UniProt Q969S8); test: Inhibition of human HDAC10 using RHKK-Ac as substrate by fluorimetric assay
T1 sequence (Q969S8 whole entry): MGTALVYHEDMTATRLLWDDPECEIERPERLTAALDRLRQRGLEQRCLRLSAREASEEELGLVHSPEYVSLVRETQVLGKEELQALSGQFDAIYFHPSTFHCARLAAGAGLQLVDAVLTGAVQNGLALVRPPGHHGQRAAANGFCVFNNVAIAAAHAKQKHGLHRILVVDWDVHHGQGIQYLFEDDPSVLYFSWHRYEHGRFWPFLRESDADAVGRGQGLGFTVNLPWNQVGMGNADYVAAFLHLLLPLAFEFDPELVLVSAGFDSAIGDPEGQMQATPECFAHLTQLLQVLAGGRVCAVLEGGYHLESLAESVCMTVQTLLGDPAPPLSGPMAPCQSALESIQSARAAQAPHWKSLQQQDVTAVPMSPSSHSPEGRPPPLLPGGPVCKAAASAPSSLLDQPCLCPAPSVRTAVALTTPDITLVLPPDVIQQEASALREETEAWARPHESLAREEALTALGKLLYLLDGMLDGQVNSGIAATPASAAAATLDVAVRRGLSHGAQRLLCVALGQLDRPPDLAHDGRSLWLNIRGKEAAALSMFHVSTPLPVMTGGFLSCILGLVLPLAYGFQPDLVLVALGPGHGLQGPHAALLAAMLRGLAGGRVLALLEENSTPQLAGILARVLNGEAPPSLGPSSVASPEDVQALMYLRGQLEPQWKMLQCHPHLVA

[2] = tested on: Danio rerio; test: Antiangiogenic activity in zebrafish embryo assessed as effect on blood vessel development at 10 uM administered from 24 to 50 hrs post fertilization for 24 hrs and measured after 72 hrs by alkaline phosphatase assay; type: functional, organism-based
In short: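 Zebrafish embryos exposed at 10 µM from 24–50 hpf alongside vehicle-only controls; at 72 hpf embryos stained with alkaline phosphatase to visualise blood vessels.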

[3] = molecular target: T2, Histone deacetylase 8 (Homo sapiens, UniProt Q9BY41); test: Inhibition of recombinant C-terminal His-tagged human HDAC8 (1 to 377 residues) expressed in Baculovirus infected insect cells using RHK-K(Ac)-AMC as substrate by fluorimetric assay
T2 sequence (Q9BY41 whole entry): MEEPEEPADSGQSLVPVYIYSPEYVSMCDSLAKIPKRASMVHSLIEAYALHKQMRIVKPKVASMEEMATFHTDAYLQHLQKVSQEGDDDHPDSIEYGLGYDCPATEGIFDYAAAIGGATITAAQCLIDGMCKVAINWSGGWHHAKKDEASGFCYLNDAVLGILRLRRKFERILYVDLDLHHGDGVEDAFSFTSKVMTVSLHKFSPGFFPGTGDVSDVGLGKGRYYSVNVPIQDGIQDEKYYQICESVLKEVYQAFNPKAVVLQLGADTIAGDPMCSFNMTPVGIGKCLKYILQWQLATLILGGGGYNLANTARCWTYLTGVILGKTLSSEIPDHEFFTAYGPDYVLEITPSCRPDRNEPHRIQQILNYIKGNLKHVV

[4] = molecular target: Histone deacetylase 4 (Homo sapiens, UniProt P56524); test: Inhibition of recombinant N-terminal GST-tagged /C-terminal His-tagged human HDAC4 (627 to 1084 residues) expressed in Baculovirus infected insect cells using Boc-Lys(trifluoroacetyl)-AMC as substrate by fluorimetric assay
Sequence of Histone deacetylase 4 (P56524 whole entry, the tested form may be a part): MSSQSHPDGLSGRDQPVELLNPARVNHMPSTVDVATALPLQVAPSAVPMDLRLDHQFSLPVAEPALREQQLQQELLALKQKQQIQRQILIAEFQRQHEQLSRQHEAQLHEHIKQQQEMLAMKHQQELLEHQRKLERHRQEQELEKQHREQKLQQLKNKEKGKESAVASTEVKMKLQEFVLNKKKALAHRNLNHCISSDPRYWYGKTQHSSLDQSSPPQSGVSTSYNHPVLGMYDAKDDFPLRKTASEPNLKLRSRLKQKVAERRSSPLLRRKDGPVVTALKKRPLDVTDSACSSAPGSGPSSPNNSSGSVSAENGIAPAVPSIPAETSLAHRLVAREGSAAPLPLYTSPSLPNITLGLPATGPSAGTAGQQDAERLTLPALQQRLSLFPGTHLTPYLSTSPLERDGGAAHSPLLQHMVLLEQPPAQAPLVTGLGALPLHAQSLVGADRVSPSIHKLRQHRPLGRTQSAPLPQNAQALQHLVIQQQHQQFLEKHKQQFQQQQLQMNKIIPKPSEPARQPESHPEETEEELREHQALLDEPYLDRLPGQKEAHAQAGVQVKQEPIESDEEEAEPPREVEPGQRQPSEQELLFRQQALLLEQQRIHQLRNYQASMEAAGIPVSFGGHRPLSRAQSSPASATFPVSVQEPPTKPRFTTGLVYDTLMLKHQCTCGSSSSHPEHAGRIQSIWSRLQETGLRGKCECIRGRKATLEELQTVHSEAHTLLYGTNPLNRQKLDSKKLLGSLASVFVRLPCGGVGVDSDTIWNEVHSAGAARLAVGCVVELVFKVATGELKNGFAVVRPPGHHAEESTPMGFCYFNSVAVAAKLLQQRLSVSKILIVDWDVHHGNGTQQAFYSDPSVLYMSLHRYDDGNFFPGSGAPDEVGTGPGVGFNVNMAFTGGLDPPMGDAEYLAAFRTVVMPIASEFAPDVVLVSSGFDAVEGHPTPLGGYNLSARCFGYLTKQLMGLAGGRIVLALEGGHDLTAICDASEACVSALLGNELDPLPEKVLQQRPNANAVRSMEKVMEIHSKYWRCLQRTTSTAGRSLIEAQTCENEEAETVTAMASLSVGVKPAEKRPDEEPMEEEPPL

[5] = Drug uptake in zebrafish embryo vasculature at 1 to 20 uM administered from 24 to 50 hrs post fertilization for 24 hrs and measured after 72 hrs by fluorescence microscopic analysis; type: ADME, Danio rerio; settings: in vivo
In short: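 Zebrafish embryos treated with 1, 10 or 20 µM from 24–50 hpf, with 0 µM controls; trunk and tail imaged at 72 hpf by fluorescence microscopy (λex 480 nm, λem 517 nm).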

[6] = molecular target: Histone deacetylase 3/Nuclear receptor corepressor 2 (HDAC3/NCoR2) (Homo sapiens, UniProt O15379); type: cell-based
Sequence of Histone deacetylase 3/Nuclear receptor corepressor 2 (HDAC3/NCoR2) (O15379 whole entry, the tested form may be a part): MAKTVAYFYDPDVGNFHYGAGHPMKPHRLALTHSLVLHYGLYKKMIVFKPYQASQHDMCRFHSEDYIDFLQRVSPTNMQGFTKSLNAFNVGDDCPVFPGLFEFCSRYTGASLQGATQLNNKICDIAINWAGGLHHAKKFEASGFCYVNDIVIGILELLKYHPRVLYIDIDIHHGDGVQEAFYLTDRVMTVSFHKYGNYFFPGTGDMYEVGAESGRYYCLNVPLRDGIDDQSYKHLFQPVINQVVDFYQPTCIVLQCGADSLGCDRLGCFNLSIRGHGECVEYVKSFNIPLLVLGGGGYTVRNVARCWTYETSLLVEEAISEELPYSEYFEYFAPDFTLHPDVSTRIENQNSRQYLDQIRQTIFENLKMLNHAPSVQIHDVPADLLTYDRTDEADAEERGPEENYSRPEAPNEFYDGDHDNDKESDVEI
Sequence of Histone deacetylase 3/Nuclear receptor corepressor 2 (HDAC3/NCoR2) (Q9Y618 whole entry, further chain, the tested form may be a part): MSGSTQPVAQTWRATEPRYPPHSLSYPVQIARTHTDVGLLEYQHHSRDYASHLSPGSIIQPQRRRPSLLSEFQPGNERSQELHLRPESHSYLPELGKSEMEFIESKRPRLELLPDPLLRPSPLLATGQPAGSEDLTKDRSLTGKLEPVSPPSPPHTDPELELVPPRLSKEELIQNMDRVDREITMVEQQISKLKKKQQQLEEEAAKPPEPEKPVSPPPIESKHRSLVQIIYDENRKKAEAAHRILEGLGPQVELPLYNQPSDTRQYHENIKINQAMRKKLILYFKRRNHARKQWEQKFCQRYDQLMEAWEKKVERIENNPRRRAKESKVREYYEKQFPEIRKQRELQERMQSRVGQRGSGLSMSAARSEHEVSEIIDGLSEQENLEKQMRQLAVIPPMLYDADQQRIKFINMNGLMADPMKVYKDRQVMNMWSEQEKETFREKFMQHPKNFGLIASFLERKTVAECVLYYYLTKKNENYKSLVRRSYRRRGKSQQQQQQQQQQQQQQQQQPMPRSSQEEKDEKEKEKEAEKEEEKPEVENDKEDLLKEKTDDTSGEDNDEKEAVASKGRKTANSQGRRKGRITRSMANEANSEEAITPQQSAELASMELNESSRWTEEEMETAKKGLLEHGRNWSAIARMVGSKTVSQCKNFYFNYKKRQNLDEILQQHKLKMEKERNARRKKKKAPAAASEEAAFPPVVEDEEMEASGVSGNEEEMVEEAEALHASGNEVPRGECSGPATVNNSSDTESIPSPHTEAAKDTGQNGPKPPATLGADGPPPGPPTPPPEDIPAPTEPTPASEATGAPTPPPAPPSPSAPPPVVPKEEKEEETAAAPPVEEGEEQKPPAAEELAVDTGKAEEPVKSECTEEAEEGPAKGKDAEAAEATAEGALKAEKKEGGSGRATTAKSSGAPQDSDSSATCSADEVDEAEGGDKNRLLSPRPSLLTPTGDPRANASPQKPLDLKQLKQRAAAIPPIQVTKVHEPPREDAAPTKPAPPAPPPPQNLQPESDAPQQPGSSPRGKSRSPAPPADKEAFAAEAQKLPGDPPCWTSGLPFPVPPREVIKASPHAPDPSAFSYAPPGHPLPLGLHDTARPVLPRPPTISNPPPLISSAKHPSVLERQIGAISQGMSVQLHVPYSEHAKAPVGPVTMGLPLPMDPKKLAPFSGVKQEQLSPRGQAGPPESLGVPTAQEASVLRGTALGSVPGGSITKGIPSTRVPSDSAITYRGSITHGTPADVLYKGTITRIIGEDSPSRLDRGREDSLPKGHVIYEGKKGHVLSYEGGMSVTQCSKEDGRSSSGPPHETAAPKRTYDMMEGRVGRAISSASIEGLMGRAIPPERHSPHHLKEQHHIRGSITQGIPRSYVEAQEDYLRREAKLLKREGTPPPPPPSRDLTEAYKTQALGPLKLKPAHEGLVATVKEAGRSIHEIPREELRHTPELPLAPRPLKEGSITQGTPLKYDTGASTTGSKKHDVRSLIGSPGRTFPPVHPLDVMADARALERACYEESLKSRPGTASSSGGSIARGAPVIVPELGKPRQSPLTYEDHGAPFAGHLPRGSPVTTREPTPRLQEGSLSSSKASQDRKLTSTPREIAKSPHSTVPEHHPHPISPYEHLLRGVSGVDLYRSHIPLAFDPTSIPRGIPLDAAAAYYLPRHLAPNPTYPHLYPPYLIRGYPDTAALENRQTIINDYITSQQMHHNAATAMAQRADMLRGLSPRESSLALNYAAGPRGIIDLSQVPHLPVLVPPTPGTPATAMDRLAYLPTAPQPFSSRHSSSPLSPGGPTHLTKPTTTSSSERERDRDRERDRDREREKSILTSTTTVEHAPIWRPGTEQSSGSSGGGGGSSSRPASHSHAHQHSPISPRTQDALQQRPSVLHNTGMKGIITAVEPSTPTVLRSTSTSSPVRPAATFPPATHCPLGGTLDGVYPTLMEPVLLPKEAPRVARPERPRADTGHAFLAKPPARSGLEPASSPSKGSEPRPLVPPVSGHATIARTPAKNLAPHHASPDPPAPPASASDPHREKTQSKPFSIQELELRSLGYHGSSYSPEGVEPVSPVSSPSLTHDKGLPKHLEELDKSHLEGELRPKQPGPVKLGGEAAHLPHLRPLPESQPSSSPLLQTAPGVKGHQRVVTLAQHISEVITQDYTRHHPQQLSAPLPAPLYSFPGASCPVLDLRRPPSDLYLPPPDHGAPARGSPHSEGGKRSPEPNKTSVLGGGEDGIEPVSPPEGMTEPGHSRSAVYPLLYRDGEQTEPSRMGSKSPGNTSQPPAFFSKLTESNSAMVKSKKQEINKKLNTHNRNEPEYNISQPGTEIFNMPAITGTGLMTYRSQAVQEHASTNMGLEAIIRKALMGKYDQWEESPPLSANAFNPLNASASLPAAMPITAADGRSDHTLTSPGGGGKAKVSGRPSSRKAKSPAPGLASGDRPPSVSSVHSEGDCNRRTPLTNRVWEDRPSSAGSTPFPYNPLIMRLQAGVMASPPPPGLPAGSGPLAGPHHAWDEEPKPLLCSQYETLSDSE

[7] = organism: Homo sapiens; test: Selectivity ratio of IC50 for human HDAC10 to IC50 for recombinant N-terminal GST-tagged human HDAC6 (1 to 1215 residues)
[8] = molecular target: Histone deacetylase 5 (Homo sapiens, UniProt Q9UQL6); test: Inhibition of recombinant C-terminal His-tagged human HDAC5 (656 to 1122 residues) expressed in insect cells using Boc-K(Ac)-AMC as substrate by fluorimetric assay
Sequence of Histone deacetylase 5 (Q9UQL6 whole entry, the tested form may be a part): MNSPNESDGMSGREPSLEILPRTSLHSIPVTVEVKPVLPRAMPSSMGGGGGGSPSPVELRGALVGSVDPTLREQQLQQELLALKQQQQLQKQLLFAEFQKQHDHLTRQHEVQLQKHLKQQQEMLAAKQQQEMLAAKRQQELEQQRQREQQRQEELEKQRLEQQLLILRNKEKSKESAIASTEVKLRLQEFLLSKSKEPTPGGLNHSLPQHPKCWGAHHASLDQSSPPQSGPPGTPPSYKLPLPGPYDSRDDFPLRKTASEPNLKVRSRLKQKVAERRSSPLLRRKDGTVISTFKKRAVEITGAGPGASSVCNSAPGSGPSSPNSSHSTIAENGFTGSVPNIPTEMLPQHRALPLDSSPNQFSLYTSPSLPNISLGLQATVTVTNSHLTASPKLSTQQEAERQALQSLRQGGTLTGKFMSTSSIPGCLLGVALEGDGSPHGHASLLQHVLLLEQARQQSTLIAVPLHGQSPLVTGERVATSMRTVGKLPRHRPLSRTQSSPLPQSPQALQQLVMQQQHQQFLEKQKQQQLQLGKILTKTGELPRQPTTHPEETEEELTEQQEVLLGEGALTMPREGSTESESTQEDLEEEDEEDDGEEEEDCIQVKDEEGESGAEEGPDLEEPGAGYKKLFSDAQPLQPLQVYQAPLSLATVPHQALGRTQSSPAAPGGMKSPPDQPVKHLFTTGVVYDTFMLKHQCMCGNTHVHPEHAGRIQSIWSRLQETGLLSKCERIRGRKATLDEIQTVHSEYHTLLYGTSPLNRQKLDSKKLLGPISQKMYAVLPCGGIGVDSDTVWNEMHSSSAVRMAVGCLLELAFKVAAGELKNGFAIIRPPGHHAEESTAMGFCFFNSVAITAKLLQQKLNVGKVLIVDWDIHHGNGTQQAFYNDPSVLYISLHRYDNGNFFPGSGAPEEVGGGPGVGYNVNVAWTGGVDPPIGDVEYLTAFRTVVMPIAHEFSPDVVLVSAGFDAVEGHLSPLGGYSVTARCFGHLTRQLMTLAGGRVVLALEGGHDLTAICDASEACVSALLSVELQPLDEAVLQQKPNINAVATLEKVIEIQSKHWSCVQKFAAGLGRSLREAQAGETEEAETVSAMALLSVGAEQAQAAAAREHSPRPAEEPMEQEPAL

[9] = molecular target: T3, Histone deacetylase 11 (Homo sapiens, UniProt Q96DB2); test: Inhibition of recombinant C-terminal His-tagged human HDAC11 (1 to 347 residues) expressed in Baculovirus infected insect cells using RHKK-Ac as substrate by fluorimetric assay
T3 sequence (Q96DB2 whole entry): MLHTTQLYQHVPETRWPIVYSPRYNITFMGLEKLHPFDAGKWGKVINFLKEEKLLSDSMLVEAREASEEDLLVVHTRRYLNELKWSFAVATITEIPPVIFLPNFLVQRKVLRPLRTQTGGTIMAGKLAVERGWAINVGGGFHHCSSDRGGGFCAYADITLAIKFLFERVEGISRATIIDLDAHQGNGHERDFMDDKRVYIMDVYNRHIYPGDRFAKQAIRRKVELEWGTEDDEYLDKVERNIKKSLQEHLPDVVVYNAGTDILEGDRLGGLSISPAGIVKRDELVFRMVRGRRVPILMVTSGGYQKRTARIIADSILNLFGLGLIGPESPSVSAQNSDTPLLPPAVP

[10] = organism: Homo sapiens; test: Selectivity ratio of IC50 for human recombinant full length C-terminal His-tagged HDAC3 (1 to 428 residues)/N-terminal GST-tagged NCOR2 (395 to 489 residues) to IC50 for recombinant N-terminal GST-tagged human HDAC6 (1 to 1215 residues)

SMILES | IC50 [1] | Activity [2] | IC50 [3] | IC50 [4] | Drug uptake [5] | IC50 [6] | Ratio IC50 [7] | IC50 [8] | IC50 [9] | Ratio IC50 [10]
O=C(CCCCCN1C(=O)c2cccc3c(NCc4ccccc4)ccc(c23)C1=O)NO | 660 nM | Active | 2460 nM | 5500 nM | Active | 360 nM | 190 | 3400 nM | 150 nM | 100 to 103
CCCNc1ccc2c3c(cccc13)C(=O)N(CCCCCC(=O)NO)C2=O | 320 nM | Active | 1520 nM | > 10000 nM | Active | 110 nM | 67 | 5300 nM | 80 nM | 23
